In test [1] the test system is Human alphaherpesvirus 2. Nature of the test: Antiviral activity against Human herpesvirus 2 isolate P27 infected in African green monkey CV1 cells assessed as log reduction in viral titer at 100 uM within 20 mins. Format: functional, CV-1. Summed up:
(§1)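 Time course: clarified CV-1 supernatant of HSV-2 (clinical isolates or strain 333) was exposed to 100 μM EGCG for increasing times. It was then titrated by tenfold dilution on CV-1 cells, three wells per dilution, for 5 days at 37°C with CPE read-out. Reed-Muench TCID50 was compared with the untreated titer. Mean of three separate experiments.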

Test [2] concerns Human alphaherpesvirus 2. The test can be described thus: Antiviral activity against Human herpesvirus 2 isolate P22 infected in African green monkey CV1 cells assessed as log reduction in viral titer at 100 uM within 20 mins. The class given is functional, CV-1. The method, boiled down:
as §1

The test system of test [3] is Human alphaherpesvirus 2. The test can be described thus: Antiviral activity against Human herpesvirus 2 isolate P11 infected in African green monkey CV1 cells assessed as log reduction in viral titer at 100 uM within 10 mins. Format: functional, CV-1. The method, boiled down: (§2)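 HSV-2 clinical isolates from clarified CV-1 supernatants were held with 100 μM EGCG for timed intervals, from 10 min onward. Surviving virus was titrated on CV-1 cells by 10-fold dilution and 5-day CPE scoring, with TCID50 by Reed-Muench. Values are mean ± SD, three experiments.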

Test [4] concerns Human alphaherpesvirus 1. The test can be described thus: Antiviral activity against Human herpesvirus 1 isolate P15 infected in African green monkey vero cells assessed as reduction in viral titer at 100 uM. The class given is functional, organism-based. Summed up: (§3)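 Laboratory HSV-1 F1 or patient-swab HSV-1 isolates were prepared as clarified Vero supernatants. They were incubated 1 h with a range of EGCG concentrations in RPMI 1640/1% FCS at pH 7.4. Titres were determined on Vero cells by 5-day CPE endpoint (Reed-Muench). IC99 was read graphically as 99% titre drop from untreated; mean ± SD, three experiments.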

Test [5] has as its system Human alphaherpesvirus 1. The test can be described thus: Antiviral activity against Human herpesvirus 1 F1 assessed as decrease in labeled gB envelope glycoprotein at 100 uM after 2 hrs by electron microscopy. The class given is functional, organism-based. Summed up:
(§4)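 Purified HSV-1 F1 virions were treated with 100 μM EGCG for 2 h, fixed in glutaraldehyde/paraformaldehyde and LR White-embedded without osmium. Nickel-grid sections were blocked with BSA and goat serum, then labelled overnight with anti-gB or anti-gD monoclonal (1:15) and 15 nm colloidal gold. Labelled versus unlabelled particles were counted in 10 fields of 100 particles; mean ± SD.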

The test system of test [6] is Human alphaherpesvirus 2. Nature of the test: Antiviral activity against Human herpesvirus 2 isolate P27 infected in African green monkey CV1 cells assessed as log reduction in viral titer at 12.5 uM. The class given is functional, CV-1. The method, boiled down:
(§5)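 HSV-2 (clinical swab isolates or strain 333) was grown in CV-1 cells and used as clarified supernatant. Virus was exposed to graded EGCG for 1 h in RPMI 1640 with 1% FCS, pH 7.4. Tenfold dilutions were titrated on CV-1 cells, three wells each, 5 days at 37°C, scoring CPE. TCID50 was calculated by Reed-Muench. IC99 was read graphically as 99% titer drop from the zero-concentration titer. Mean of three experiments.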

The test system of test [7] is Human alphaherpesvirus 1. Nature of the test: Antiviral activity against Human herpesvirus 1 isolate P42 infected in African green monkey vero cells assessed as reduction in viral titer. Format: functional, organism-based. Particulars: Human alphaherpesvirus 1, isolate P42, Vero. The method, boiled down:
as §3

For test [8], the system named is Human alphaherpesvirus 1. The test can be described thus: Antiviral activity against Human herpesvirus 1 isolate P42 infected in African green monkey vero cells assessed as reduction in viral titer at 100 uM. Format: functional, organism-based. Summed up:
as §3

Test [9] concerns Human alphaherpesvirus 1. The test can be described thus: Antiviral activity against Human herpesvirus 1 isolate P32 infected in African green monkey vero cells assessed as log reduction in viral titer at 100 uM within 10 mins. Format: functional. The method, boiled down: (§6)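 In the time course, HSV-1 clinical isolates (clarified Vero supernatants) were exposed to 100 μM EGCG for varying times up to 60 min. Residual infectivity was then titrated on Vero cells by 5-day CPE endpoint with Reed-Muench calculation. Mean ± SD of three separate experiments.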

For test [10], the system named is Human alphaherpesvirus 1. Nature of the test: Antiviral activity against Human herpesvirus 1 isolate P38 infected in African green monkey vero cells assessed as log reduction in viral titer at 100 uM after 30 mins. Format: functional. Summed up:
as §6

Test [11] deals with Human alphaherpesvirus 2. Nature of the test: Antiviral activity against Human herpesvirus 2 isolate P22 infected in African green monkey CV1 cells assessed as log reduction viral titer at 50 uM. The class given is functional, CV-1. The method, boiled down:
as §5

In test [12] the test system is Human alphaherpesvirus 2. Nature of the test: Antiviral activity against Human herpesvirus 2 isolate P47 infected in African green monkey CV1 cells. Format: functional, organism-based. The conditions noted are these: Human alphaherpesvirus 2, isolate P47, CV-1. The method, boiled down:
as §5

Test [13] relates to Human alphaherpesvirus 2. Nature of the test: Antiviral activity against Human herpesvirus 2 isolate P2 infected in African green monkey CV1 cells assessed as log reduction viral titer at 12.5 ug/ml. Format: functional, CV-1. Summed up:
as §5

Test [14] deals with Human alphaherpesvirus 2. The test can be described thus: Antiviral activity against Human herpesvirus 2 strain 333 infected in African green monkey vero cells assessed as log reduction in viral titer at 100 uM after 60 mins. The class given is functional. The method, boiled down:
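Lab strain HSV-2 333 was grown and titrated either in CV-1 cells or in Vero cells. Virus was incubated with 100 μM EGCG for 60 min, then titrated as tenfold dilutions for 5 days at 37°C with CPE scoring. Reed-Muench TCID50 of treated versus control virus gave the titer decrease. Mean of three experiments.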

Test [15] relates to Human alphaherpesvirus 1. The test can be described thus: Antiviral activity against Human herpesvirus 1 F1 assessed as decrease in labeled gD envelope glycoprotein at 100 uM after 2 hrs by electron microscopy. Format: functional, organism-based. Summed up: as §4
The test system of test [16] is Human alphaherpesvirus 1. Nature of the test: Antiviral activity against Human herpesvirus 1 isolate P15 infected in African green monkey vero cells assessed as reduction in viral titer. Format: functional, organism-based. The conditions noted are these: Human alphaherpesvirus 1, isolate P15, Vero. Summed up:
as §3

Test [17] deals with Human alphaherpesvirus 1. The test can be described thus: Antiviral activity against Human herpesvirus 1 isolate P42 infected in African green monkey vero cells assessed as log reduction in viral titer at 100 uM after 30 mins. The class given is functional. Summed up:
as §6

The test system of test [18] is Human alphaherpesvirus 2. The test can be described thus: Antiviral activity against Human herpesvirus 2 isolate P47 infected in African green monkey CV1 cells assessed as log reduction in viral titer at 12.5 uM. The class given is functional, CV-1. Summed up:
as §5

The test system of test [19] is Human alphaherpesvirus 2. Nature of the test: Antiviral activity against Human herpesvirus 2 isolate P47 infected in African green monkey CV1 cells assessed as log reduction in viral titer at 100 uM within 10 mins. Format: functional, CV-1. Summed up:
as §1

Test [20] has as its system Human alphaherpesvirus 2. The test can be described thus: Antiviral activity against Human herpesvirus 2 isolate P12 infected in African green monkey CV1 cells assessed as log reduction in viral titer at 100 uM within 10 mins. The class given is functional, CV-1. The method, boiled down: as §2
Test [21] deals with Human alphaherpesvirus 2. Nature of the test: Antiviral activity against Human herpesvirus 2 isolate P11 infected in African green monkey CV1 cells assessed as log reduction in viral titer at 12.5 uM. The class given is functional, CV-1. The method, boiled down: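 HSV-2 patient-swab isolates were grown as clarified CV-1 supernatants and incubated 1 h with a range of EGCG concentrations (RPMI 1640/1% FCS, pH 7.4). They were titrated on CV-1 cells from 10-fold dilutions by 5-day CPE at 37°C, with Reed-Muench TCID50. IC99 was derived graphically as 99% reduction from zero-drug titre; mean ± SD, three experiments.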

The subject of test [22] is Human alphaherpesvirus 1. Nature of the test: Antiviral activity against Human herpesvirus 1 isolate P38 infected in African green monkey vero cells assessed as log reduction in viral titer at 100 uM after 40 to 60 mins. The class given is functional. Summed up:
as §6

The test system of test [23] is Human alphaherpesvirus 2. The test can be described thus: Antiviral activity against Human herpesvirus 2 isolate P2 infected in African green monkey CV1 cells assessed as log reduction in viral titer at 12.5 uM. Format: functional, CV-1. The method, boiled down: as §5

Activity calls are given as the source filed them. The calls are words filed in the database; no cut-off is given here. Bounds are passed on as bounds.

Broadly, the IC99 is the concentration needed for an effect of 99%.

Turning to `O=C(O[C@@H]1Cc2c(O)cc(O)cc2O[C@@H]1c1cc(O)c(O)c(O)c1)c1cc(O)c(O)c(O)c1` [EPIGALOCATECHIN GALLATE], the FC in test [1] is recorded as 3; in [2] it was 3; in test [3], 2; in [6] it was “>=2”; in test [9] it was 2; in test [10], 2. Moreover, the FC in test [11] is greater than 4; in test [13], 3.15; in test [14], 4; in test [17], 2; in test [18] it was “>=2”; in test [19], 2. Moreover, the FC was 2 in test [20], “>=2” in test [21], 3 in [22] and “>=2” in test [23]. Also, the result in [4], in test [5], in [8] and in test [15] was Active. The IC99 turned out to be 49.1 µM in test [7], 12.5 µM in [12] and 48.4 µM in [16].

The values are drawn from ChEMBL document CHEMBL1629542, “Epigallocatechin gallate inactivates clinical isolates of herpes simplex virus” (Antimicrob Agents Chemother, 2008).
